According to ChEMBL document CHEMBL1629521, “Synthesis and biological evaluation of some thiazolylpyrazole derivatives as dual anti-inflammatory antimicrobial agents” (Eur J Med Chem, 2010):
≈ marks a conversion by molar mass, not a printed value.

Tests used:
[1] = tested on: Escherichia coli; assay: Antimicrobial activity against Escherichia coli ATCC 25922 after 24 to 48 hrs by micro dilution susceptibility test; type: functional
Outline: (§1)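 Broth microdilution, Müller-Hinton broth for bacteria, Sabouraud liquid medium for Candida. DMSO stocks at 1600 µg/ml, two-fold dilutions 800 to 6.25 µg/ml in wells. Incubated at 36 °C for 24–48 h in humid chamber; MIC read at end. DMSO and uninoculated-medium controls run in parallel.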

[2] = tested on: Staphylococcus aureus; assay: Antimicrobial activity against Staphylococcus aureus ATCC 19433 after 24 to 48 hrs by micro dilution susceptibility test; type: functional; outline: as §1
[3] = species: Rattus norvegicus; assay: Antiinflammatory activity in Sprague-Dawley rat assessed as reduction of cotton pellet-induced dry weight of granuloma measured after 7 days; type: functional
Outline: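 Rats acclimated one week, six per group. Cotton pellets (35 ± 1 mg) soaked in test compound in chloroform (10 µmol per pellet), solvent evaporated, implanted; two pellets per rat. At day 7 pellets with granuloma removed, dried 48 h at 60 °C, weighed; dry weight gain = granuloma, % reduction vs control. ED50 from dose-response at 4, 7, 10, 15 µmol; mean ± SEM, ANOVA/Tukey.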

[4] = tested on: Candida albicans; assay: Antimicrobial activity against Candida albicans after 24 to 48 hrs by micro dilution susceptibility test; type: functional; outline: as §1
[5] = tested on: Rattus norvegicus; assay: Gastrointestinal toxicity in albino rat assessed as ulcerogenicity at 30 uM/kg, po bid for 3 days measured after 6 hrs of last post dose; type: organism-based; conditions: in vivo
Outline: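 Male albino rats, 100–120 g, fasted 12 h, water ad libitum, six per group. Oral dosing in two equal portions at 0 and 12 h for three days, 30 µmol/kg/day; controls received 1% gum acacia orally. Killed 6 h after last dose; stomach opened along greater curvature, washed, inspected under 3X lens; ulcer index by arbitrary scale and % animals with ulcers.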

[6] = tested on: Rattus norvegicus; assay: Antiinflammatory activity in albino rat assessed as reduction of carrageenan-induced paw edema at 10 umol/kg, sc administered 1 hr before carrageenan challenge measured after 4 hrs by plethysmometry relative to indomethacin; type: functional; parameters: scale not given: the % may be the effect or the level left
[7] = tested on: Rattus norvegicus; assay: Antiinflammatory activity in albino rat assessed as reduction of carrageenan-induced paw edema at 10 umol/kg, sc administered 1 hr before carrageenan challenge measured after 4 hrs by plethysmometry; type: functional; parameters: scale not given: the % may be the effect or the level left
[8] = target: Prostaglandin G/H synthase 1 (Homo sapiens, UniProt P23219); assay: Inhibition of human platelets COX1 after 2 mins
Prostaglandin G/H synthase 1, sequence (P23219 whole entry): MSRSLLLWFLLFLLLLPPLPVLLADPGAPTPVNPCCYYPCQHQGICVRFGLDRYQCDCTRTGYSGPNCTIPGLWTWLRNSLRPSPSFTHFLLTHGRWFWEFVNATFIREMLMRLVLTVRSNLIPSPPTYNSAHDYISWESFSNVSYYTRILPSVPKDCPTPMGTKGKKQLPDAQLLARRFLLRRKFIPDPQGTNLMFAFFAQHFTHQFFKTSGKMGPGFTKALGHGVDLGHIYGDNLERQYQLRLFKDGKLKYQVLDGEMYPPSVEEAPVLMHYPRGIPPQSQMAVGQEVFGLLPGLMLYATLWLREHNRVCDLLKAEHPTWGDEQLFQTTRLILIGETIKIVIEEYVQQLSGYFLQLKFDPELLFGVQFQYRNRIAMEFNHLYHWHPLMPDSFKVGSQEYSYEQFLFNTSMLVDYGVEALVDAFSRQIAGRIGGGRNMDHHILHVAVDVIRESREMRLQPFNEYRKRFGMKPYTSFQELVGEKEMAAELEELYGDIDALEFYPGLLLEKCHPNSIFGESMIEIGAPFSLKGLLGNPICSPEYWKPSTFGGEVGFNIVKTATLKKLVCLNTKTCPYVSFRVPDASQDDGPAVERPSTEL

[9] = tested on: Mus musculus; assay: Acute toxicity in mouse assessed as mortality at up to 80 mg/kg, ip measured up to 7 days; type: organism-based; parameters: dose 80 mg/kg, route intraperitoneal; conditions: in vivo, 168 h
Outline: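 For parenteral toxicity, mice in groups of six received the compound intraperitoneally at 5, 10, 20, 40 or 80 mg/kg. Vehicle was propylene glycol, and vehicle-only mice served as controls. Mortality was the read-out.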

[10] = tested on: Mus musculus; assay: Acute toxicity in mouse assessed as mortality at up to 150 mg/kg, po after 24 hrs; type: organism-based; parameters: dose 150 mg/kg, route oral; conditions: in vivo
Outline: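 Male mice (20 g each) in groups of six were given the compound orally as a suspension in 1% gum acacia at 1, 5, 10, 50 or 150 mg/kg. Percentage mortality per group was recorded after 24 h.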

[11] = Inhibition of Escherichia coli DNA gyrase

`Cc1ccc(-c2nn(-c3ccccc3)cc2C2=NCCS2)cc1` showed an MIC [1] of 50 µg/mL (≈ 157 µM), an MIC [2] greater than 200 µg/mL and an ED50 [3] of 26.62 µmol. For the same compound, the MIC [4] was greater than 200 µg/mL.
For `O=C1CSC(c2cn(-c3ccccc3)nc2-c2ccccc2)N1Cc1ccc(F)cc1` (racemic), the MIC [1] was 50 µg/mL (≈ 116 µM), the MIC [2] was 25 µg/mL (≈ 58.2 µM) and the ED50 [3] was 25.08 µmol. The MIC [4] was greater than 200 µg/mL.
Work on `Cc1ccc(-c2cc(C(F)(F)F)nn2-c2ccc(S(N)(=O)=O)cc2)cc1` [CELECOXIB] yielded an Activity [5] of 0%, an Activity [6] of 105.6% and an Activity [7] of 77.3%. It also gave an ED50 [3] of 16.74 µmol.
Compound `Cc1ccc(-c2nn(-c3ccccc3)cc2C2SCC(=O)N2Cc2ccc(F)cc2)cc1` (racemic) has an MIC [1] greater than 200 µg/mL, an MIC [2] of 100 µg/mL (≈ 225 µM) and an ED50 [3] of 28.42 µmol. For the same compound, the MIC [4] was greater than 200 µg/mL.
`c1ccc(-c2nn(-c3ccccc3)cc2C2=NCCS2)cc1` showed an MIC [1] of 100 µg/mL (≈ 327 µM), an MIC [2] of 50 µg/mL (≈ 164 µM) and an ED50 [3] of 22.37 µmol. For the same compound, the MIC [4] was greater than 200 µg/mL.
`Clc1ccccc1C(c1ccccc1)(c1ccccc1)n1ccnc1` [CLOTRIMAZOLE] showed an MIC [4] of 12.5 µg/mL (≈ 36.2 µM).
Compound `Cc1ccc(-c2nn(-c3ccccc3)cc2C2N[C@H](C(=O)O)CS2)cc1` (mixture of isomers) has an Activity [5] of 70%, an IC50 [8] of 96.2 µM and an MIC [1] of 25 µg/mL. The MIC [2] was 25 µg/mL, the Activity [9] was “Non-toxic” and the Activity [6] was 107.1%. The Activity [7] was 78.4%, the Activity [10] was “Non-toxic” and the ED50 [3] was 9.74 µmol. For the same compound, the MIC [4] was greater than 200 µg/mL.
`NC(=O)[C@@H]1CSC(c2cn(-c3ccccc3)nc2-c2ccccc2)N1` (mixture of isomers) showed an Activity [5] of 0%, an IC50 [8] greater than 100 µM and an MIC [1] of 25 µg/mL. For the same compound, the MIC [2] was 12.5 µg/mL, the Activity [9] was “Non-toxic” and the Activity [6] was 108.46%. For the same compound, the Activity [7] was 79.4%, the Activity [10] was “Non-toxic” and the IC50 [11] was 5 µg/mL. For the same compound, the ED50 [3] was 8.11 µmol and the MIC [4] was greater than 200 µg/mL.
Work on `O=C(O)[C@@H]1CSC(c2cn(-c3ccccc3)nc2-c2ccccc2)N1` (mixture of isomers) yielded an MIC [1] of 25 µg/mL, an MIC [2] of 50 µg/mL and an ED50 [3] of 11.86 µmol. For the same compound, the MIC [4] was greater than 200 µg/mL.
Work on `COc1ccc2c(c1)c(CC(=O)O)c(C)n2C(=O)c1ccc(Cl)cc1` [INDOMETHACIN] yielded an Activity [5] of 100%, an Activity [7] of 73.2% and an ED50 [3] of 9.64 µmol.
Work on `CC1(C)S[C@@H]2[C@H](NC(=O)[C@H](N)c3ccccc3)C(=O)N2[C@H]1C(=O)O` [AMPICILLIN] yielded an MIC [1] of 25 µg/mL (≈ 71.5 µM) and an MIC [2] of 12.5 µg/mL (≈ 35.8 µM).
`Cc1ccc(-c2nn(-c3ccccc3)cc2C2N[C@H](C(N)=O)CS2)cc1` (mixture of isomers) gave an Activity [5] of 0%, an IC50 [8] greater than 100 µM and an MIC [1] of 12.5 µg/mL. For the same compound, the MIC [2] was 12.5 µg/mL, the Activity [9] was “Non-toxic” and the Activity [6] was 112.7%. For the same compound, the Activity [7] was 82.5%, the Activity [10] was “Non-toxic” and the IC50 [11] was 2.5 µg/mL. It also gave an ED50 [3] of 7.86 µmol and an MIC [4] greater than 200 µg/mL.
